Only some compounds are listed: those with a hit (about 3.7% of all), similar ones and a draw of the others.
Kir21 block = Kir2.1 (mouse) channel inhibition; actives 0.85% (n = 310,000); B-score at 10 µM; HEK293-Kir2.1, FluxOR thallium flux fluorescence; hits give low values; P35561;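 active = fluorescence ratio B-score at or below minus 3 SD of library scores, with starting-brightness B-score within 2 SD, cut at about -4.2 in these data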;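 note: channel flux triggered by added potassium and thallium sulfate stimulus; B-score of peak minus minimum fluorescence over baseline after thallium stimulus; more negative B-score means stronger Kir2.1 block with less thallium influx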
KCNK3 inh = human KCNK3 channel inhibition, primary screen | O14649 | CHO-KCNK3 thallium flux, FluxOR fluorescence; hits give low values | B-score at 10 µM | actives 0.84% (n = 340,000);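 active = B-score under library mean minus 4 SD, starting fluorescence ratio at most library mean plus 5 SD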;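 note: more negative B-score means stronger inhibition of thallium flux through KCNK3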
KCNQ1 block = human KCNQ1 channel inhibition; P51787; B-score at 10 µM; CHO-K1 KCNQ1, FluxOR thallium flux fluorescence; hits give high values; actives 1.3% (n = 310,000);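 active = compounds whose thallium flux B-score, printed positive for inhibition, exceeds three library SD while starting fluorescence stays within three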;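 note: channel opened by potassium depolarization with thallium stimulus after 20 min compound exposure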
hERG rescue = compounds protecting human hERG from proarrhythmic drug block | AID 1511 | actives 0.51% (n = 310,000) | Q12809 | activation (rescue from dofetilide block), less the hit threshold, % at 10 µM | CHO-hERG, FluxOR thallium flux, dofetilide IC70 present;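 active = activation above the mean of controls blocked by dofetilide plus 5 SD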;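 note: thallium influx through hERG after potassium depolarization seen as dye fluorescence rise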
Target sequence (Q12809 whole entry, looked up): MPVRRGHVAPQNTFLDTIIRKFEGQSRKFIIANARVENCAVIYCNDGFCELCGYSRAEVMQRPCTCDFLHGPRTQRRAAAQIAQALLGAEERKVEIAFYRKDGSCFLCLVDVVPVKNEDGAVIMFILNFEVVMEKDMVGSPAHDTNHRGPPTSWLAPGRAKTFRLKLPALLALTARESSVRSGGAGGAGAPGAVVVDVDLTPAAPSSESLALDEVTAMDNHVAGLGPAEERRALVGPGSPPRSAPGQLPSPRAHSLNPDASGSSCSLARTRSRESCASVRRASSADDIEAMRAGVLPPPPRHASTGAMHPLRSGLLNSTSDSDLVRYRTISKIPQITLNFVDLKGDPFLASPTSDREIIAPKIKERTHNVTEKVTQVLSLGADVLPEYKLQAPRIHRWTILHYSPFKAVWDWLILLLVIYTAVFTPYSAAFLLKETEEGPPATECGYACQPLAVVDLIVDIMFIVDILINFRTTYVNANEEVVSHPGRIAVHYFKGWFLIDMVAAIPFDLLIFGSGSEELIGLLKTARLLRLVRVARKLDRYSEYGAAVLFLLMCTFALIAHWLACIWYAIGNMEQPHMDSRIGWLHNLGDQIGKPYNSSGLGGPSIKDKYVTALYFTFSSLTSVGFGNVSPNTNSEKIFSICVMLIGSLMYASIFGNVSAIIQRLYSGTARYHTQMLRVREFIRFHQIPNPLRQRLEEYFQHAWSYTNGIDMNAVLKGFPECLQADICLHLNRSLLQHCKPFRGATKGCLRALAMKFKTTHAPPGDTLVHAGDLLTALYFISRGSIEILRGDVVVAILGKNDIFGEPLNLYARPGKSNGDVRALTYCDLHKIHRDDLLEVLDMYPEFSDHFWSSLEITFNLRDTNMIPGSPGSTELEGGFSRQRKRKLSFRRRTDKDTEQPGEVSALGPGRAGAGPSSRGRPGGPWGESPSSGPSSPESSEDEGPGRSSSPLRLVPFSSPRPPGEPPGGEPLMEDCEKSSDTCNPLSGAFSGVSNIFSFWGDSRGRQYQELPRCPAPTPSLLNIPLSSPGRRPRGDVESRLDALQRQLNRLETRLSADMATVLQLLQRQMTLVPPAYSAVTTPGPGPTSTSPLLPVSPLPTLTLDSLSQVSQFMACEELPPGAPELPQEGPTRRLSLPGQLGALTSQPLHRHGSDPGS
KCNQ1 pot = human KCNQ1 channel potentiation or activation; CHO-K1 KCNQ1, thallium flux FluxOR fluorescence; hits give high values; B-score at 10 µM; AID 2648; P51787; actives 0.35% (n = 310,000);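 active = fluorescence ratio B-score, a plate-corrected score, at least three library SD, with initial intensity B-score within 5 SD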
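Assay system: stable KCNQ1 CHO-K1 line; medium: assay buffer, equal DMSO in all wells; timing: 90 min dye loading and 20 min compound exposure, both at room temperature; technique: kinetic FluxOR thallium fluorescence, 10-s 1-Hz baseline, 110-s post-stimulus read; read-out basis: B score of baseline-normalized fluorescence ratio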
KCNK9 inh-1 = blocks the human KCNK9 two-pore domain potassium channel; actives 1.2% (n = 310,000); B-score at 10 µM; HEK293 KCNK9, FluxOR thallium flux fluorescence; hits give low values; Q9NPC2;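 active = ratio B-score over 3 SD below the library mean, with starting fluorescence within 5 SD of its mean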;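 note: negative B-score means less thallium flux so channel inhibition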
hERG inh = hERG (human) inhibition as Kir2.1 counter-screen; shares compounds with Kir21 block; hERG-expressing cells, thallium flux; inhibition, % at 10 µM; actives 20% (n = 320); AID 2236;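 note: host cells are CHO cells stably expressing hERG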
KCNK9 inh-2 = human KCNK9 off-target activity of Kir2.1 blockers; shares compounds with Kir21 block; KCNK9-expressing cells, ion flux inhibition; inhibition, % at 10 µM; actives 5% (n = 320)
Kir2-1 patch inh = inhibitors of mouse Kir2.1 potassium channel | shares compounds with Kir21 block | Kir2.1 cells, automated patch-clamp current inhibition | inhibition, % at 25 µM | actives 71% (n = 320) | AID 463252
Hits are given with their value; – = inactive; · = no result given. Unless noted, the rule behind the calls is not given here.

SMILES | Kir21 block | KCNK3 inh | KCNQ1 block | hERG rescue | KCNQ1 pot | KCNK9 inh-1 | hERG inh | KCNK9 inh-2 | Kir2-1 patch inh
CN(C)C(CNC(=O)CCc1nc2cc(Cl)ccc2n(Cc2ccccc2)c1=O)c1ccccc1 (stereo not drawn) | -6.4 | – | – | – | – | – | 71% | – | –
O=C(c1ccc(NS(=O)(=O)c2ccccc2)cc1)N1CCOCC1 | – | – | – | – | – | – | · | · | ·
C/C(CC(=O)Nc1ccc2ccccc2c1)=N\NC(=O)c1ccc(O)c(O)c1 | – | – | – | – | – | – | · | · | ·
Cc1nn(-c2ccc(C(=O)NCC(c3ccco3)N3CCCC3)cc2)c(C)c1Cl (stereo not drawn) | · | – | · | · | · | · | · | · | ·
CNC(=S)NNC(=O)c1cccn(Cc2ccc(Cl)cc2Cl)c1=O | – | · | 7 | – | – | – | · | · | ·
CCOC(=O)c1c(NC(=O)C(NCCN(C)C)c2ccccc2)sc2c1CCCC2 (stereo not drawn) | -6.22 | – | – | – | – | – | · | · | ·
O=C(Oc1ccc(=O)n(-c2ccccc2)n1)c1ccc(F)cc1 | – | – | – | – | – | – | · | · | ·
Cc1noc(NS(=O)(=O)c2ccc(NC(=O)C(Cl)(Cl)Cl)cc2)c1C | – | – | – | – | – | – | · | · | ·
Cc1cc(C)c(OCCCCN(C)Cc2ccccc2)c(C)c1 | -7.8 | – | – | – | – | – | – | – | 36%
COc1cc(OC)cc(C(=O)NC(=S)Nc2nnn(C)n2)c1 | – | – | – | – | – | – | · | · | ·
O=S(=O)(c1ccc(Br)cc1)N1CCCc2ccccc21 | -4.9 | – | – | – | – | – | · | · | ·
COc1ccc(NC(=O)c2sc(SC)nc2N)cc1 | – | – | – | 5.1 | – | – | · | · | ·
COc1cc(CNCc2ccc(Br)cc2)cc(OC)c1 | -7.5 | – | – | – | – | – | – | – | 72%
CCN(Cc1ccc(C#CCCO)cc1)CC1CCCN(CCc2cccc(F)c2)C1 (stereo not drawn) | -6.7 | – | – | – | – | – | 55.0% | – | 13.7%
CN(C)CC1CCCCC1C1(O)c2ccccc2CSc2sccc21 (stereo not drawn) | -5.7 | – | – | – | – | – | – | – | –
c1cc(CN2CCCCC2)cc(OCCCNc2nc3ccccc3s2)c1 | -7.3 | – | – | – | – | – | – | – | 48%
COc1ccc(-c2cc(C(F)(F)F)n3nc(C(=O)N4CCN(C(=O)c5ccco5)CC4)cc3n2)cc1 | – | – | – | – | – | – | · | · | ·
CCOC(=O)c1[nH]c2ccccc2c1NC(=O)C1CCCCC1 | – | – | – | 4.8 | – | – | · | · | ·
CN(C)c1ccc(NC(=O)Nc2cccc(Cl)c2)cc1 | – | – | – | – | – | – | · | · | ·
CC(=O)c1sc(NC(=O)COc2ccc(C)c(C)c2)nc1C | – | – | – | – | – | – | · | · | ·
Cc1cccc2c1cnn2C(=O)CCC(=O)N1CCC(C)CC1 | – | – | – | – | – | – | · | · | ·
COc1ccc(OC)c(NC(=O)C2CCN(C(=O)c3cccs3)CC2)c1 | – | – | – | – | – | – | · | · | ·
CCOc1ccc(N=C2SCCCN2C(=O)c2c(CC)noc2C)cc1 | – | – | – | – | – | – | · | · | ·
Cc1cc(OCc2cc(C(=O)N(C)CC3CCOCC3)no2)cc(C)c1Cl | -5.07 | – | – | – | – | – | · | · | ·
OC1(c2ccc3c(c2)OCO3)CCN(Cc2ccc(F)cc2)CC1 | -4.5 | – | – | – | – | – | · | · | ·
SMILES | Kir21 block | KCNK3 inh | KCNQ1 block | hERG rescue | KCNQ1 pot | KCNK9 inh-1 | hERG inh | KCNK9 inh-2 | Kir2-1 patch inh
COC(=O)C1CCN(C(=O)c2cc(-c3ccco3)nc3ccccc23)CC1 | · | – | · | · | · | · | · | · | ·
Cc1cc(Cl)ccc1Oc1ncc(CN2CCN(c3ccccc3)CC2)s1 | – | – | – | – | – | – | · | · | ·
O=C(c1cnn(C(=O)c2ccco2)c1)c1ccccc1O | · | – | · | · | · | · | · | · | ·
Cc1cc(C)c(NC(=O)COC(=O)C2=COCCO2)c(Cl)c1 | – | – | – | – | – | – | · | · | ·
CCCN(CC(=O)Nc1ccccc1Br)CC(=O)Nc1ccc(F)c(F)c1F | – | – | – | – | – | -7.01 | · | · | ·
O=C(CCc1ccc(O)cc1)NNC(=S)NCCc1ccccc1 | – | – | – | – | – | – | · | · | ·
COc1ccc(N=C2S/C(=C\c3ccc(Cl)c([N+](=O)[O-])c3)C(=O)N2CCN(C)C)cc1 | – | – | 10 | – | – | – | · | · | ·
Cc1cc(C)n(-c2nnc(NC34CC5CC(CC(C5)C3)C4)nn2)n1 | – | – | – | – | – | – | · | · | ·
CCOC(=O)C(NS(=O)(=O)c1ccc(Br)cc1)C(C)C (stereo not drawn) | -8.5 | – | – | – | – | – | – | – | 49%
COc1cc2c(cc1OC)C(c1ccccc1C(F)(F)F)CC(=O)N2 (stereo not drawn) | – | – | – | – | – | – | · | · | ·
S=C(NCc1ccccc1)NNc1nc2ccccc2[nH]1 | – | – | – | – | – | – | · | · | ·
Cc1cc(C(=O)Nc2ccccc2Cl)n(-c2ccccc2)n1 | – | – | – | – | – | – | · | · | ·
C=C1C(=O)O[C@H]2C1CC[C@@](C)(O)C13C=CC(C)(C21)C1(C3)C(=O)O[C@@H]2C3C(C)=CCC3[C@](C)(O)C[C@H](OC(C)=O)C21 (stereo partly drawn) | – | – | – | 5.9 | – | – | · | · | ·
CCCCCCCCNCCS(=O)(=O)NN1CCOCC1 | · | – | · | · | · | · | · | · | ·
O=C(CC1OCC2CCCN2C1=O)Nc1ccc([N+](=O)[O-])cc1 (stereo not drawn) | – | – | – | – | – | – | · | · | ·
CC1CC(C)CN(CCCNS(=O)(=O)c2cc(Br)cc3c2N(C(=O)C2CC2)CC3)C1 (stereo not drawn) | – | – | – | – | – | – | · | · | ·
COCCNCC(O)CON=C1c2ccccc2-c2ccccc21 (stereo not drawn) | -7.02 | – | – | – | – | – | – | – | 18.7%
COc1ccc(-c2csc(NC(=O)C3=NN(c4ccccc4)C(=O)CC3)n2)cc1 | – | – | – | – | 105 | – | · | · | ·
CCOC(=O)c1nnn(-c2nonc2N)c1CSc1ccc(C)cc1 | -8.5 | – | – | – | – | – | – | – | 8.6%
Cc1ccc(CN2CCCN(Cc3ccc(F)cc3Cl)S2(=O)=O)cc1 | – | – | – | – | – | – | · | · | ·
Cc1ccc([N+](=O)[O-])cc1S(=O)(=O)NCC1COc2ccccc2O1 (stereo not drawn) | -6.4 | – | – | – | – | – | – | 36% | 11%

From PubChem BioAssay
